Values belong to the compound of their own block, whether it stands above or below them. Activity calls are given as the source filed them. The rule behind the calls is not given here.
What was measured:
Endothelial lipase [1] = molecular target: T1, Endothelial lipase (Mus musculus, UniProt Q9WVG5); test: Inhibition of mouse EL expressed in HEK293 cells using PED-A1 as substrate by spectrophotometry; type: cell-based
T1 sequence (Q9WVG5 whole entry): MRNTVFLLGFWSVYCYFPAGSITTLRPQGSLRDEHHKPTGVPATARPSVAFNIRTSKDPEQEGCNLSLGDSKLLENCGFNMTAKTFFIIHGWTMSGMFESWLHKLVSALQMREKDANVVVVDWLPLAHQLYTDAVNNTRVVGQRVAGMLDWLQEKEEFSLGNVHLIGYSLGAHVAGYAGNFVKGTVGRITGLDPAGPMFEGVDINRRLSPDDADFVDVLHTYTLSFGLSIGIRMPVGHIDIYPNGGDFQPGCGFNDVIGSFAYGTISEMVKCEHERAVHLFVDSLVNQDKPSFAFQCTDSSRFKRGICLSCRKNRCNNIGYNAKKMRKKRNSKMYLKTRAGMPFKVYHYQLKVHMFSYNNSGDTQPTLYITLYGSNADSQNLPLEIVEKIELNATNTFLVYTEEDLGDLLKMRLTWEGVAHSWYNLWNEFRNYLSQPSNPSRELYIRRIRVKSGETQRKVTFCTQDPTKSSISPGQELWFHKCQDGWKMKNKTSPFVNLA

[2] = molecular target: T2, Endothelial lipase (Homo sapiens) (UniProt Q9Y5X9); test: (§1) Time dependent inhibition of human EL (19 to 500) expressed in HEK293 cells using PED-A1 as substrate by spectrophotometry; type: cell-based
T2 sequence (whole entry): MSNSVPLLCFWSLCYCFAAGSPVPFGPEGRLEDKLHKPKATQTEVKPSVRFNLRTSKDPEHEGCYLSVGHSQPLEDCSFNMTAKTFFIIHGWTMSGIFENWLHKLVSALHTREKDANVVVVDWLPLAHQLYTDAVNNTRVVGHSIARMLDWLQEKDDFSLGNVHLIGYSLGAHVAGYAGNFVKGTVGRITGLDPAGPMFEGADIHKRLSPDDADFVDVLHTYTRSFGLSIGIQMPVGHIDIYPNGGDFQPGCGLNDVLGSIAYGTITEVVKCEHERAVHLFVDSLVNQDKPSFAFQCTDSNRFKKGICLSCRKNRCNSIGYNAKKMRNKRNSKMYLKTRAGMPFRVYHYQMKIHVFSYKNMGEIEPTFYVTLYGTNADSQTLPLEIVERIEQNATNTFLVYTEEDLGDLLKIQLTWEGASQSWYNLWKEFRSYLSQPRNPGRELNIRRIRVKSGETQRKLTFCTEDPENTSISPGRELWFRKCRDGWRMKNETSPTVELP

Mus musculus [3] = test: Inhibition of EL in C57BL/6J HL-/- mouse assessed as elevated plasma HDL-C level at 30 to 100 mg/kg, ip bid for 2 days followed by a dose on 3rd day morning measured 1 hr post last dose; type: functional, organism-based
Procedure, shortened: (§2)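 C57BL/6J HL-/- (hepatic lipase knockout) mice dosed intraperitoneally with compound or vehicle for three days, at 10, 30 and 100 mg/kg. Plasma lipoproteins, including HDL-C, measured 1 h after the last dose. Percent increase is calculated against vehicle-treated controls, with significance testing between groups.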

Plasma = test: Plasma concentration in ip dosed C57BL/6J HL-/- mouse administered for 3 days measured 1 hr post last dose; type: ADME, organism-based; details: in vivo
Procedure, shortened: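 In HL-/- mice given intraperitoneal doses (10, 30, 100 mg/kg) for three days, plasma compound concentrations were measured 1 h after the final dose. In individual animals, these were correlated with plasma HDL-C and phospholipids.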

Mus musculus [4] = test: Increase in plasma HDL-C level in C57BL/6J HL-/- mouse at 100 mg/kg, ip administered for 2 days followed by a dose on 3rd day morning measured 1 hr post last dose relative to vehicle-treated control; type: functional; details: route intraperitoneal; procedure, shortened: as §2
Mus musculus [5] = test: Increase in plasma HDL-C level in C57BL/6J HL-/- mouse at 30 mg/kg, ip administered for 2 days followed by a dose on 3rd day morning measured 1 hr post last dose relative to vehicle-treated control; type: functional; details: route intraperitoneal; procedure, shortened: as §2
Mus musculus [6] = test: Increase in plasma HDL-C level in C57BL/6J mouse at 100 mg/kg, ip administered for 2 days followed by a dose on 3rd day morning measured 1 hr post last dose relative to vehicle-treated control; type: functional; details: route intraperitoneal
Procedure, shortened: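 C57BL/6J mice given vehicle or compound intraperitoneally, five doses over three days; plasma HDL-C measured 1 h after the last dose. Tested at 100 mg/kg. Change is expressed relative to vehicle controls, as means ± SD, n = 8 per group, with significance tested against the vehicle group.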

Lipoprotein lipase = molecular target: T3, Lipoprotein lipase (Homo sapiens, UniProt P06858); test: Inhibition of human LPL expressed in HEK293 cells using PED-A1 as substrate by spectrophotometry
T3 sequence (P06858 whole entry): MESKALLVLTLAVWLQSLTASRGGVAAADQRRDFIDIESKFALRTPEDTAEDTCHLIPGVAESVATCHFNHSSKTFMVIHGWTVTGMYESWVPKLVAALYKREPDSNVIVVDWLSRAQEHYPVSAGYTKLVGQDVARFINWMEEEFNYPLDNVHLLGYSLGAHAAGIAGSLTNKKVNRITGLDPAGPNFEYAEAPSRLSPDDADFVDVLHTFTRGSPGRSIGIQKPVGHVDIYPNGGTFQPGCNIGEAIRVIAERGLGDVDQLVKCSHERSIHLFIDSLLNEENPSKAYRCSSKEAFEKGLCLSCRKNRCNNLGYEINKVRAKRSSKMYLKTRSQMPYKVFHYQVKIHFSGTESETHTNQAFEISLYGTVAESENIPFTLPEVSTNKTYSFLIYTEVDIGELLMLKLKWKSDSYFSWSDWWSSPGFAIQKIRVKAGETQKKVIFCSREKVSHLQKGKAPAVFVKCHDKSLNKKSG

[7] = molecular target: T4, Hepatic triacylglycerol lipase (Homo sapiens, UniProt P11150); test: Inhibition of human HL expressed in HEK293 cells using PED-A1 as substrate by spectrophotometry
T4 sequence (P11150 whole entry): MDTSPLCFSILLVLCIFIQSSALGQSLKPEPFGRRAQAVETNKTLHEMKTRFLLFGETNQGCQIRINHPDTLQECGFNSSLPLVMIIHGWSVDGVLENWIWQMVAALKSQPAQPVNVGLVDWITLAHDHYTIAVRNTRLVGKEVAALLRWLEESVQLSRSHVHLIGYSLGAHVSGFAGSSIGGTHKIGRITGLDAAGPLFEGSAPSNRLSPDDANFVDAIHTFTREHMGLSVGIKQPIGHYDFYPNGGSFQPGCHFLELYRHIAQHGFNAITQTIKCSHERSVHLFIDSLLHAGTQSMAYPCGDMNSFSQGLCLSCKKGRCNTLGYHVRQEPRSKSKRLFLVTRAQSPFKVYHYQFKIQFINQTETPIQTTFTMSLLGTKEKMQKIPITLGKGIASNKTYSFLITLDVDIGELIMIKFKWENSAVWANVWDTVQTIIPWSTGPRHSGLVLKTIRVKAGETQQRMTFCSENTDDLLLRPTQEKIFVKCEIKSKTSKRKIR

[8] = molecular target: Endothelial lipase (Mus musculus) (UniProt Q9WVG5); test: Inhibition of EL in C57BL/6J HL-/- mouse assessed as elevated plasma phospholipid level at 30 to 100 mg/kg, ip bid for 2 days followed by a dose on 3rd day morning measured 1 hr post last dose
Endothelial lipase [9] = molecular target: T5, Endothelial lipase (Homo sapiens, UniProt Q9Y5X9); test: as §1; type: cell-based
T5 sequence (Q9Y5X9 whole entry): T2 sequence (whole entry)

IC50 (Endothelial lipase [1]): > 33000 nM
Compound: O=C(NCCCCCCc1ccccc1)OCc1ccccc1F

inhibition [2]: Active | Drug uptake (Plasma): Dose-dependent effect | IC50 (Lipoprotein lipase): 1690 nM | IC50 (Endothelial lipase [1]): 680 nM | IC50 [7]: 1360 nM
Compound: O=C(NCCCCCCc1ccccc1)SCc1ccccc1F
Activity (Mus musculus [3]): Active | Activity (Mus musculus [4]): 77% | Activity (Mus musculus [5]): 23% | Activity (Mus musculus [6]): 37% | Activity [8]: Active

IC50 (Endothelial lipase [9]): 23 nM
Compound: O=C(NCCCCCOc1cc(F)cc(F)c1)SCc1nnc(-c2ccccc2)o1

IC50 (Endothelial lipase [1]): 470 nM
Compound: O=C(NCCCCCCc1ccccc1)Oc1ccccc1F

Source: ChEMBL document CHEMBL2380223, “A thiocarbamate inhibitor of endothelial lipase raises HDL cholesterol levels in mice” (Bioorg Med Chem Lett, 2013)
